The values below come from ChEMBL document CHEMBL4177600, “Identification of novel PI3K inhibitors through a scaffold hopping strategy” (Bioorg Med Chem Lett, 2017).

By EC50 is commonly meant the concentration at which the effect is half-maximal. Usually inhibition stands for how much of the control response was suppressed. As a reminder, the half-life is how long it takes for the measured level to halve. Low values mean rapid decline, high ones slow decline. The term clearance denotes a measure of how efficiently the substance is removed, as volume per time. High values mean a high capacity for elimination, low ones a low capacity for elimination. As a reminder, the Vd is a proportionality between amount in the body and measured concentration, not a real space. What is called AUC(0-inf) is the area under the concentration-time curve extrapolated to infinity. A higher AUC(0-inf) goes with more exposure. A word on the bioavailability: it is the share of a dose that reaches the circulation, judged against a reference dose that is usually intravenous. Read a low bioavailability as little systemic uptake. A word on the IC50: it is the concentration that gives 50% inhibition. A word on the Tmax: it is the time at which the peak concentration occurs.

Series [1] can be described thus: Inhibition of PI3K in serum-stimulated human U2OS cells assessed as decrease in AKT1 phosphorylation at S473 by C-ELISA. It is filed as cell-based. The method, boiled down: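 U2OS osteosarcoma cells grown in 0.1% FBS, then serum-stimulated; endogenous phospho-Akt1 (Ser473) quantified by cell ELISA with chemiluminescent substrate. EC50 from sigmoid dose-response fit; two independent experiments in duplicate.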
(ELISA stands for enzyme-linked immunosorbent assay.)

Series [2] concerns the target Focal adhesion kinase 1 (Homo sapiens) (UniProt Q05397). The experiment in a line: Inhibition of human FAK at 1 uM relative to control. The method, boiled down:
(§1)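 Kinase panel of 24 enzymes, each tested at 1 µM; percent inhibition reported as the average of two independent data points.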

Series [3] deals with Insulin receptor (Homo sapiens) (UniProt P06213). Put plainly: Inhibition of recombinant human N-terminal GST-tagged INSR (G989 to S1382 residues) expressed in baculovirus infected Sf9 cells at 1 uM using Poly(Ala,Glu,Lys,Tyr)6:2:5:1 as substrate by filter binding method relative to control. The method, boiled down:
as §1

The target of series [4] is Tyrosine-protein kinase JAK2 (Homo sapiens) (UniProt O60674). Put plainly: Inhibition of recombinant human N-terminal GST/His6-tagged JAK2 (P717 to G1132 residues) expressed in Sf9 insect cells at 1 uM using TRK-C-derived peptide as substrate by filter binding method relative to control. The method, boiled down:
as §1

Series [5] concerns the target Dual specificity mitogen-activated protein kinase kinase 1 (Homo sapiens) (UniProt Q02750). The experiment in a line: Inhibition of wild-type human MEK1 (M1 to V393 residues) expressed in Sf9 insect cells at 1 uM using ERK2-K54R as substrate by filter binding method relative to control. The method, boiled down:
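Single-point screen at 1 µM in a 24-kinase panel run externally; each value is the average of two independent data points. The detailed assay conditions are given only on the provider's site.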

For series [6], the target named is Ribosomal protein S6 kinase alpha-1 (Homo sapiens) (UniProt Q15418). Put plainly: Inhibition of RPS6KA1 (unknown origin) at 1 uM relative to control. The method, boiled down:
as §1

Series [7] in a line: Stability in human liver microsomes assessed as parent compound remaining at 0.5 uM after 30 mins by LC-MS/MS analysis. It is filed as ADME, microsome. The note with it: read-out: Stability. Put shortly: (§2)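 Single time-point stability assay: 0.5 µM compound, 0.5 mg/ml human or mouse liver microsomes in 0.1 M potassium phosphate pH 7.4, with NADPH-regenerating system, 30 min at 37 °C with shaking. Reaction quenched with acetonitrile/0.1% formic acid and centrifuged; supernatant analysed by LC-MS/MS. Reported as percent remaining; duplicates.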
(Liver microsomes are a subcellular fraction often used to study metabolism.)

Series [8] in a line: Stability in mouse liver microsomes assessed as parent compound remaining at 0.5 uM after 30 mins by LC-MS/MS analysis. The note with it: read-out: Stability. It is filed as ADME, microsome. Put shortly: as §2
For another series, the target named is CYP2D6 (Homo sapiens, UniProt P10635). Put plainly: Inhibition of CYP2D6 (unknown origin) at 10 uM relative to control. It is filed as ADME. The method, boiled down:
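CYP1A2, 2C9, 2C19, 2D6 and 3A4 inhibition measured at 10 µM test compound in duplicate; percent inhibition reported.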

A short description of series [9]: Kinetic solubility of the compound in phosphate buffered saline at pH 7.4 at 1 to 2 mg measured after 24 hrs by HPLC analysis. Format: physicochemical. The note with it: read-out: Kinetic_solubility. The method, boiled down: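 Solid compound (1–2 mg) in 1 mL PBS, pH 7.4, inverted in test tubes for 24 h. Samples centrifuged, supernatant analysed by HPLC with diode-array detection, with peak area compared to a standard of known concentration. LC-MS/MS used when UV signal was too low or the chromophore poor. Reported in µM.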

A short description of series [10]: Permeability of the compound at 300 uL after 5 hrs by PAMPA. Format: ADME. The note with it: read-out: permeability. The method, boiled down:
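Pre-coated PAMPA plates with a tri-layer phospholipid membrane. Donor held compound in PBS at the highest concentration soluble in PBS; acceptor was PBS. Incubated 5 h at room temperature, with propranolol and sorafenib (10 µM) as high and low permeability controls. Donor and acceptor concentrations measured by LC-MS/MS; Pe (10^-6 cm/s) calculated from acceptor/equilibrium concentrations, 0.3 cm² area and well volumes.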
(In general: In PAMPA a lipid-coated filter parts donor from acceptor wells.)

Series [11] is described as follows: Half-life in BALB-C mouse at 5 mg/kg, iv by LC-MS/MS analysis. It is filed as ADME, organism-based. The note with it: in vivo. The method, boiled down:
(§3)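 BALB-C mice dosed IV (10% NMP/50% PEG300/40% saline) or PO (10% NMP/90% PEG300). Plasma sampled at 6 (IV) or 8 (PO) time points; compound measured by LC/MS/MS. Parameters from bicompartmental model fit; each value is the mean of 3 independent samples.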

The nature of series [12]: Clearance in BALB-C mouse at 5 mg/kg, iv by LC-MS/MS analysis. Format: ADME, organism-based. The note with it: in vivo. The method, boiled down: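 Mice (BALB-C) given IV dose in 10% NMP/50% PEG300/40% saline; plasma sampled at 6 times, levels by LC/MS/MS.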
Series [13] in a line: Volume of distribution in BALB-C mouse at 5 mg/kg, iv by LC-MS/MS analysis. Format: ADME, organism-based. The note with it: in vivo. Put shortly:
(§4)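 BALB-C mice dosed IV in 10% NMP/50% PEG300/40% saline or PO in 10% NMP/90% PEG300. Plasma sampled at 6 (IV) or 8 (PO) time points and quantified by LC/MS/MS. Parameters come from a bicompartmental model fit; values are means of 3 independent samples. Plasma levels were compared with AKT-P EC50 from U2OS cells converted to ng/ml.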

The nature of series [14]: AUC (infinity) in BALB-C mouse at 5 mg/kg, iv by LC-MS/MS analysis. Format: ADME, organism-based. Also on record: dose 5 mg/kg, time infinity, route intravenous. The note with it: in vivo. The method, boiled down:
as §3

Series [15] can be described thus: AUC (infinity) in BALB-C mouse at 10 mg/kg, po by LC-MS/MS analysis. It is filed as ADME, organism-based. The arrangement: dose 10 mg/kg, time infinity, route oral. The note with it: in vivo. Put shortly: as §3
The nature of series [16]: Half-life in BALB-C mouse at 10 mg/kg, po by LC-MS/MS analysis. It is filed as ADME, organism-based. The note with it: in vivo. Put shortly:
as §3

Series [17] is described as follows: Oral bioavailability in BALB-C mouse at 10 mg/kg by LC-MS/MS analysis. Format: ADME, organism-based. The note with it: in vivo. Put shortly: as §4
For series [18], the system named is Mus musculus. Put plainly: Clearance in BALB-C mouse at 5 mg/kg, iv by LC-MS/MS analysis relative to hepatic blood flow. It is filed as ADME, organism-based. The note with it: in vivo.
In another series the test system is U2OS. Put plainly: Inhibition of AKT phosphorylation in human U2OS cells.
In series [19] the target is Serine/threonine-protein kinase mTOR (Homo sapiens, UniProt P42345). Put plainly: Inhibition of recombinant human GST-tagged mTOR catalytic domain (1360 to 2549 residues) expressed in baculovirus expression system by AlexaFluor647-labeled kinase tracer 314 based LanthaScreen assay.
Series [20] can be described thus: Tmax in BALB-C mouse at 5 mg/kg, po by LC-MS/MS analysis. The note with it: in vivo. It is filed as ADME, organism-based. The method, boiled down:
as §4

The subject of series [21] is Mus musculus. The experiment in a line: Time at which plasma concentration stays above cellular EC50 for inhibition of AKT phosphorylation in BALB-C mouse at 5 mg/kg, po measured up to 24 hrs by LC-MS/MS analysis. The note with it: in vivo. Format: organism-based. The method, boiled down:
as §4

Series [22] can be described thus: Half-life in BALB-C mouse at 3 mg/kg, iv by LC-MS/MS analysis. Format: ADME, organism-based. The note with it: in vivo. Put shortly: as §3
Series [23] is described as follows: AUC (infinity) in BALB-C mouse at 9 mg/kg, po by LC-MS/MS analysis. Format: ADME, organism-based. The arrangement: dose 9 mg/kg, time infinity, route oral. The note with it: in vivo. The method, boiled down:
as §3

Series [24] relates to Mus musculus. The experiment in a line: Time at which plasma concentration stays above cellular EC50 for inhibition of AKT phosphorylation in BALB-C mouse at 9 mg/kg, po measured up to 8 hrs by LC-MS/MS analysis. The note with it: in vivo.

Molecules are shown by their SMILES. Converted amounts (≈) assume the structure as drawn. A value given as a limit tells only on which side of the number the result lay.

Chain of Insulin receptor (Homo sapiens) (P06213 28-758 limits assumed): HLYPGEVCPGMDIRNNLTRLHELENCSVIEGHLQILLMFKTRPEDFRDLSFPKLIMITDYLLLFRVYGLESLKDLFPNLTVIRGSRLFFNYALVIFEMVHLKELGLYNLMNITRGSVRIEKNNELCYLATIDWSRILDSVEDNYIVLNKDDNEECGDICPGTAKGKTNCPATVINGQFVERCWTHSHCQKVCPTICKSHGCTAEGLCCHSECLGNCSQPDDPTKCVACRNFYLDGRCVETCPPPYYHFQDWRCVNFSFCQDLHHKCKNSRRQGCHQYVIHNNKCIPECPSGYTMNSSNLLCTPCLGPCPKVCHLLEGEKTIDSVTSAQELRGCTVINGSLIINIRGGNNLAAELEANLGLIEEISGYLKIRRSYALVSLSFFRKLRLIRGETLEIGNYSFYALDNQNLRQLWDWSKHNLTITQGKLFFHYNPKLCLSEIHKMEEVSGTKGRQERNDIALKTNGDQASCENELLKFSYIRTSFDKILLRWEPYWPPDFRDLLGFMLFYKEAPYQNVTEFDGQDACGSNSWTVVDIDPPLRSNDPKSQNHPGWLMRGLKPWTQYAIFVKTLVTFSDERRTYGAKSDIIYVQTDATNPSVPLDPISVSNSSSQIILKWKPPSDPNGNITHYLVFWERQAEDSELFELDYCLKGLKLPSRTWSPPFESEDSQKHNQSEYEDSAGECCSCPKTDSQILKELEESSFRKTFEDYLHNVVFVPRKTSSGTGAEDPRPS
Chain of Insulin receptor (Homo sapiens) (P06213 763-1382 limits assumed): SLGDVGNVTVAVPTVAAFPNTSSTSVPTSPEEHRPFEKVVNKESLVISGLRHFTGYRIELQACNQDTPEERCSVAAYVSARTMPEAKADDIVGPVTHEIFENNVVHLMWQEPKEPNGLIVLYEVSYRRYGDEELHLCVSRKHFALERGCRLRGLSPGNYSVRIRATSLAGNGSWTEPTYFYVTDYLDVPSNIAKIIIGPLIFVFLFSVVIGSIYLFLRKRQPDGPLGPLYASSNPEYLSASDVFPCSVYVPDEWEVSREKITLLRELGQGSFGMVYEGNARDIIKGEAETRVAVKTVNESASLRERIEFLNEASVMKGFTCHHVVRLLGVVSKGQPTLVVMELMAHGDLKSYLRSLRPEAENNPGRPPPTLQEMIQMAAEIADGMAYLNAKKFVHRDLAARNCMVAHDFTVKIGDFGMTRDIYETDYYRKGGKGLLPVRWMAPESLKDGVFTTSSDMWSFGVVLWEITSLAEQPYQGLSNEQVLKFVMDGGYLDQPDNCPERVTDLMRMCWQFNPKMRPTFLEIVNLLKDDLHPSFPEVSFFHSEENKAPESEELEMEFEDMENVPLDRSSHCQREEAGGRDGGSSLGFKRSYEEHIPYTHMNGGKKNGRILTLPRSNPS
Chain of Focal adhesion kinase 1 (Homo sapiens) (Q05397 2-1052 limits assumed): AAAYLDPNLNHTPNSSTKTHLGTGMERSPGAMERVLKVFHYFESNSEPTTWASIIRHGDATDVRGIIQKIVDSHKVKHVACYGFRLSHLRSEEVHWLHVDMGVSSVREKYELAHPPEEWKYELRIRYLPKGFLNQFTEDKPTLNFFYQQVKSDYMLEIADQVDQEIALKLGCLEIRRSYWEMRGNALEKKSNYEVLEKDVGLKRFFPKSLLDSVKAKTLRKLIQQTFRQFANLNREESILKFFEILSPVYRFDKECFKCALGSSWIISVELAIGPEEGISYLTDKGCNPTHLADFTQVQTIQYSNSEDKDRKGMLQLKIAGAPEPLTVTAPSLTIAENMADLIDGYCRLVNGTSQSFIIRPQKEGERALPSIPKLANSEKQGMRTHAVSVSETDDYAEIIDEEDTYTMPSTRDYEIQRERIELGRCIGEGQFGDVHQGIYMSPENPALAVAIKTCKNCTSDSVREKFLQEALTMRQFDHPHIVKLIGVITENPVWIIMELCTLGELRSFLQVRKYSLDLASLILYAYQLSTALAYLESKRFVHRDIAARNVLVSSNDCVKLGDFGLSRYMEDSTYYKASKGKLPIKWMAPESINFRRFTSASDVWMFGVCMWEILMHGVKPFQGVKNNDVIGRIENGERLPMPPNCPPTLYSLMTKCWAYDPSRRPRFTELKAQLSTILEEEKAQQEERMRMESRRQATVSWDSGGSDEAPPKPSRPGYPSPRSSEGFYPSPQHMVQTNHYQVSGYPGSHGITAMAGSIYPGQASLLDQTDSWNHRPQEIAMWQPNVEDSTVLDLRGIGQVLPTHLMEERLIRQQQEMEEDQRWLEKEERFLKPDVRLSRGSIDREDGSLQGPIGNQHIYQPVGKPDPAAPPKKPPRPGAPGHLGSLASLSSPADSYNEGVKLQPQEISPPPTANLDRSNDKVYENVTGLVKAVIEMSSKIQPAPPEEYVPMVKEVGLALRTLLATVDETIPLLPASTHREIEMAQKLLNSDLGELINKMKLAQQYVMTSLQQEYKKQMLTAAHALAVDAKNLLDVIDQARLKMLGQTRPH
Chain of CYP2D6 (P10635 whole entry): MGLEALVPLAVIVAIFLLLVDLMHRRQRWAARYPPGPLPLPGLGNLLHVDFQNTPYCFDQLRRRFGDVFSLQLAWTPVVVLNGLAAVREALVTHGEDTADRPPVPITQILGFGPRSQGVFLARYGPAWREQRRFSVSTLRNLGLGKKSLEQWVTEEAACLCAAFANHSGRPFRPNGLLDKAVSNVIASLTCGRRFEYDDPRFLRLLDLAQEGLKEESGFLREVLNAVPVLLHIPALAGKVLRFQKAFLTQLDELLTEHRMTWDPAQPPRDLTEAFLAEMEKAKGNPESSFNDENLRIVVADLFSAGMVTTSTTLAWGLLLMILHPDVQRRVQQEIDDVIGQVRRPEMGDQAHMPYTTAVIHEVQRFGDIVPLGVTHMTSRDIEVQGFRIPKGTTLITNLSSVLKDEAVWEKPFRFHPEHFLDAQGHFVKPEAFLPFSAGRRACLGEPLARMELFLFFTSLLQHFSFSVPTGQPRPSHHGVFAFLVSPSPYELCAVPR
Chain of Dual specificity mitogen-activated protein kinase kinase 1 (Homo sapiens) (Q02750 whole entry, the tested form may be a part): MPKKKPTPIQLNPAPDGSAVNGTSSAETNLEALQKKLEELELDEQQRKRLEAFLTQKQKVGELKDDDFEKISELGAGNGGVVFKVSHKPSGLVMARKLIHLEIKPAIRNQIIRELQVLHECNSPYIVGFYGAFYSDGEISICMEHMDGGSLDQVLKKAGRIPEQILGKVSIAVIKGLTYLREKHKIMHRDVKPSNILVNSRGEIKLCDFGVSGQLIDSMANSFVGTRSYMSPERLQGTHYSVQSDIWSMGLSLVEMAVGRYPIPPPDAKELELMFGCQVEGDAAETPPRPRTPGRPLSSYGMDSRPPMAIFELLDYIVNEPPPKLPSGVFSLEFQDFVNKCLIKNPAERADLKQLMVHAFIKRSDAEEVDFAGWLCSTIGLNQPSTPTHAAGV
Chain of Tyrosine-protein kinase JAK2 (Homo sapiens) (O60674 whole entry, the tested form may be a part): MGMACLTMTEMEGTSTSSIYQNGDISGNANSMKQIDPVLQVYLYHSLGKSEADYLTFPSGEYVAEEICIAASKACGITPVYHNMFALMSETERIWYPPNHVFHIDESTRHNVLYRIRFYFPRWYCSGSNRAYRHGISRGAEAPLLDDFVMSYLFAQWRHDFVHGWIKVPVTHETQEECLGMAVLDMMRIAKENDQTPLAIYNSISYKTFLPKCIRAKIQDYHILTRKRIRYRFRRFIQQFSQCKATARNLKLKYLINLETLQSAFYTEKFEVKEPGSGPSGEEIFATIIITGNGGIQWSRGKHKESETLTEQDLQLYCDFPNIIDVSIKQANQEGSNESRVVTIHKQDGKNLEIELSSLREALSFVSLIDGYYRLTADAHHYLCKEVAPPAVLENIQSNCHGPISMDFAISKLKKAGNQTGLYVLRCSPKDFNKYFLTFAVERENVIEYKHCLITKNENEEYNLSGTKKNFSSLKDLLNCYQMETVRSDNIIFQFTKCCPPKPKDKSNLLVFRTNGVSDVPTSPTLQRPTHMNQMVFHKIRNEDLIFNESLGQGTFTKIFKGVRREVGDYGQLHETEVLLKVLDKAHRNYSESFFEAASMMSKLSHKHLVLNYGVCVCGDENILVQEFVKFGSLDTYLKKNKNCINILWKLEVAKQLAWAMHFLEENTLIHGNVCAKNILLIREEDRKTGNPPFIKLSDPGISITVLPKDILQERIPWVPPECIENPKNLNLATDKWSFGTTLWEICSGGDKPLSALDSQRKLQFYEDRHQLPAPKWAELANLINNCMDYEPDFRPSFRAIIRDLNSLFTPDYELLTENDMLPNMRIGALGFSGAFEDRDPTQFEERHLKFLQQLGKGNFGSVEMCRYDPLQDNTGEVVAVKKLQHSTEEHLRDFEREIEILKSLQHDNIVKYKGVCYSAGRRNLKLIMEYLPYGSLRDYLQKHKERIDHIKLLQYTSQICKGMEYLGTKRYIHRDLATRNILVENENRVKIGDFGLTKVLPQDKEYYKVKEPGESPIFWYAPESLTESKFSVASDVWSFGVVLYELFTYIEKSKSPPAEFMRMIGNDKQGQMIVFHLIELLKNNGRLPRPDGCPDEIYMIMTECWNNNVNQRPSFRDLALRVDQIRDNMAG

Take `CS(=O)(=O)N1CCN(Cc2nc3c(N4CCOCC4)nc(-c4cnc(N)nc4)cn3n2)CC1`: the results for the EC50 (in series [1]; in the series with U2OS) were 87.2 nM and 0.04138 µg/mL (≈ 0.0872 µM), respectively. Further, the inhibition in series [2], in series [3], in [4], in [5] and in series [6] was under 25% in each case. The remaining at 0.5 h, 0.5 µM in [7] amounted to 99%; in [8], 100%. On CYP2D6, the inhibition at 10 µM is under 25%. Moreover, the solubility kinetic at 24 h in series [9] was found to be 100 µM (≈ 47.5 µg/mL). Further, the Papp at 5 h in [10] came out at 1.92 ×10⁻⁶ cm/s. The half-life in series [11] is 0.26 h; in series [16], 5.28 h. Further, the clearance in [12] was 35.5 mL/min/kg. This compound registered a volume of distribution (Vd) in [13] of 2 L/kg. The area under the curve AUC(0-inf) in series [14] amounted to 2660 ng·h/mL; in [15], 4690 ng·h/mL. In addition, in [17], the bioavailability turned out to be 88%. The CL with Mus musculus [18] was under 50%.

`CS(=O)(=O)N1CCN(Cc2nc3c(N4CCOCC4)nc(-c4cnc(N)nc4)c(Cl)n3n2)CC1`: the IC50 in [19] is 8170 nM. Further, the EC50 in series [1] came to 68.6 nM. Further, the inhibition in series [2], in series [3], in series [4], in [5] and in series [6] was under 25% in each case. Further, the remaining at 0.5 h, 0.5 µM in series [7] was 97%; in [8] it was 96%. On CYP2D6, this compound registered an inhibition at 10 µM of under 25%. In addition, the solubility kinetic at 24 h in series [9] was 100 µM (≈ 50.9 µg/mL). In series [10], the Papp at 5 h was found to be 0.69 ×10⁻⁶ cm/s. This compound had a half-life in series [11] of 1.81 h. Also, in [12], the clearance is 10.8 mL/min/kg. Also, in series [13], the volume of distribution (Vd) turned out to be 1.61 L/kg. In series [14], this compound showed an AUC(0-inf) of 7730 ng·h/mL. Further, the Tmax in series [20] turned out to be 1 h. The compound also registered a CL in the series with Mus musculus [18] of under 50%. Also, the Time in the series on Mus musculus [21] is over 12 h.

With `CS(=O)(=O)N1CCN(Cc2cn3nc(-c4cnc(N)nc4)nc(N4CCOCC4)c3n2)CC1`, in series [1], the EC50 is 52.8 nM. For the same compound, the inhibition in series [2], in series [3], in series [4], in series [5] and in series [6] was under 25% in each case. Moreover, the remaining at 0.5 h, 0.5 µM was found to be 95% in [7] and 100% in series [8]. Also, the inhibition at 10 µM on CYP2D6 was under 25%. For the same compound, the solubility kinetic at 24 h in series [9] worked out at 10 µM (≈ 4.75 µg/mL). Also, in series [10], the Papp at 5 h is 3.54 ×10⁻⁶ cm/s.

As to `CS(=O)(=O)N1CCN(Cc2cc3c(N4CCOCC4)nc(-c4cnc(N)nc4)cn3n2)CC1`, in series [19], the IC50 was determined as 1700 nM. For the same compound, in [1], the EC50 was determined as 30.5 nM. Moreover, the inhibition in [2], in series [3], in [4], in series [5] and in series [6] was under 25% throughout. For the same compound, the remaining at 0.5 h, 0.5 µM in series [7] is 97%; in series [8] it was 100%. The inhibition at 10 µM on CYP2D6 is under 25%. Besides, the solubility kinetic at 24 h in [9] turned out to be 10 µM (≈ 4.74 µg/mL). Moreover, the Papp at 5 h in [10] was found to be 0.93 ×10⁻⁶ cm/s. In series [22], the half-life is 0.51 h. This compound also displayed an AUC(0-inf) in series [23] of 5150 ng·h/mL. In the series on Mus musculus [24], the Time was over 8 h.
